Paper PMC3076219 (European journal of immunology, 2009)
“And” between values parts separate entries of the source, which are not always exact repeats. Equal entries are not always repeated.

How the values were obtained:
CXCR1 [1] = experiment: CXCR1 surface expression on neutrophils, flow cytometry; type: cell-based, human
Summary of the method: (§1)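 Human blood neutrophils were isolated by dextran sedimentation and Ficoll (>95% CD16+) and held at 5×10^6/mL in RPMI 1640 with 1% FBS. They were treated 3h with a dose series (test peptide 1–10 µM; chemokines 1, 5, 10, 50 nM) or with 5 µM for 0.5–3h. Cells were blocked in 10% human serum and stained with anti-CXCR1-APC/anti-CXCR2-FITC or anti-P2X7-FITC, plus anti-CD16. Read-out was flow cytometry GMFI.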

P2X7 = P2X7 surface expression on neutrophils, flow cytometry; type: cell-based, human; conditions: LL-37 treated neutrophils, 3h; Fig. 2D
Summary of the method: as §1

FPR2 = FPR2 surface expression on neutrophils; type: cell-based, human; conditions: LL-37; data not shown
neutrophils [2] = experiment: Cross-desensitization of calcium mobilization of neutrophils; type: cell-based, human
[3] = system: 125I-CXCL8 specific binding sites on neutrophils (CXCR1/2); experiment: Competition with 125I-CXCL8 for binding to neutrophils; set-up: species or system human; conditions: 1.25 nM 125I-CXCL8, 2h on ice, triplicate, dose-dependent, Fig. 5B
neutrophils [4] = experiment: Neutrophil migration, 24-well Transwell; type: cell-based, human; conditions: 1 h, 37°C, Fig. 6H
Summary of the method: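 CFSE-labelled human neutrophils (5 µM, 5 min RT) at 5×10^6/mL in phenol-red-free RPMI 1640 with 1% FBS went in the Transwell upper chamber (3-µm pores). The lower chamber held test peptide (1 or 5 µM) or medium. Some cells were first preincubated 20 min with 10 µM CXCR2 antagonist. After 1 h at 37 °C, migrated cells were read at 495 nm against a standard curve. Quadruplicate; unpaired t-test.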

CXCR2 [5] = experiment: Calcium mobilization in HEK293/CXCR2 cells; type: cell-based, human; conditions: Indo-1; Fig. 7A-B
Summary of the method: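 They were washed in cold PBS, pelleted at 200 × g for 10 min at 4 °C, and resuspended in PBS with Ca/Mg. […] [Ca2+]i was read as the 405:485 nm ratio by flow cytometry, gating on living cells.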

THP-1 cells [6] = experiment: Calcium mobilization in THP-1 cells; type: cell-based; conditions: Fig. 7C
Summary of the method: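 Peripheral blood monocytes (kit-isolated from PBMC, CD14-checked) or THP-1 cells at 10^7/mL were loaded with 5 µM Indo-1-AM for 7 min at 37 °C, then held 10 min at RT and washed in cold PBS. Cells were run at 2×10^6/mL in KRP (PBS, 1.5 mM CaCl2, 1.5 mM MgSO4). After baseline they got a first stimulus, then a second. Flow cytometry used 351 nm excitation and the 405:485 nm ratio, gating live cells. Three independent experiments.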

THP-1 cells [7] = experiment: Migration of THP-1 cells, 24-well Transwell; type: cell-based; conditions: LL-37 5 µM, CXCL1 50 nM, WKYMVm 5 µM, ATP 50 µM, BzATP 50 µM; 2 h, 37°C; Fig. 7E
Summary of the method: (§2)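 CFSE-labelled monocytes or THP-1 cells (5 µM, 5 min RT) at 2×10^6/mL in phenol-red-free RPMI 1640 with 1% FBS went in the Transwell upper chamber (3-µm pores). Stimuli in the lower chamber included CXCL1 50 nM, WKYMVm 5 µM and ATP/BzATP 50 µM. Cells were used with or without 20 min preincubation with 10 µM CXCR2 antagonist. Incubation at 37 °C lasted 90 min for monocytes and 2 h for THP-1. Lower-well cells were read at 495 nm against a standard curve, in quadruplicate.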

monocytes [8] = experiment: Migration of monocytes, 24-well Transwell; type: cell-based, human; conditions: LL-37 5 µM, CXCL1 50 nM, WKYMVm 5 µM, ATP 50 µM, BzATP 50 µM; 90 min, 37°C; Fig. 7F
Summary of the method: as §2

CXCR1 [9] = experiment: Confocal analysis of CXCR1 internalization in neutrophils; type: cell-based, human; conditions: LL-37 5 µM or CXCL8 50 nM, 1 h, 37°C; Fig. 8
Summary of the method: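 Neutrophils came from citrated donor blood by dextran sedimentation and Ficoll gradient. […] Cells were fixed in 2% paraformaldehyde, permeabilised with saponin and blocked with human serum. Anti-CXCR1 or anti-CXCR2 mAb (4°C), then Alexa 488 anti-mouse IgG, DAPI mount, confocal imaging; three independent experiments.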

[10] = system: CXCR2 transfected HEK293 cells; experiment: Secondary necrosis of CXCR2 transfected HEK293 cells; type: cell-based; conditions: Supporting information Fig. 4
neutrophils [11] = experiment: Toxicity to neutrophils; type: cell-based, human
CXCR2 [12] = experiment: Block of anti-CXCR2 antibody binding to neutrophils; type: cell-based, human; conditions: LL-37 treated neutrophils; Supporting Information Fig. 6A
CXCR2 [13] = experiment: Total CXCR2 protein in neutrophils, western blot; type: cell-based, human; conditions: LL-37 treated neutrophils, Supporting Information Fig. 6B
[14] = system: CXCR1 transfected HEK293 cells; experiment: Secondary necrosis of CXCR1 transfected HEK293 cells; type: cell-based; conditions: Supporting information Fig. 4
CXCR2 [15] = conditions: LL-37 treated neutrophils; ref [15]; cited from earlier work
monocytes [16] = conditions: cited from earlier work
neutrophils [17] = conditions: ref [15], cited from earlier work
neutrophils [18] = conditions: LL-37; ref [15]; cited from earlier work
immature dendritic cells = conditions: differentiated from monocytes; ref [9]; cited from earlier work
macrophages = conditions: including chemokines and their receptors; ref [6]; cited from earlier work
CD4+ T cells = conditions: ref [3], [9], [10]; cited from earlier work
mast cells = conditions: ref [3], [9], [10]; cited from earlier work

LL-37: ~4.5 kD active α-helical peptide, C-terminal domain of human cathelicidin hCAP18
CXCR1 surface expression, time course (CXCR1 [1]; LL-37 5 µM, 0.5-3h, Fig. 1C): not affected by LL-37 treatment | CXCR1 down-regulation at 10 µM (CXCR1 [1]; LL-37 10 µM, 3h): does not down-regulate CXCR1 | P2X7 surface expression (P2X7): up-regulate the expression of P2X7 | FPR2 surface expression, time course (FPR2): remained unchanged | cross-desensitization of ATP response by LL-37 (neutrophils [2]; LL-37 first, then ATP, Supporting information Fig. 3A-B): unable to block calcium mobilization stimulated by LL-37 in neutrophils, and vice versa | cross-desensitization of response to fMLF by LL-37, CXCL7, CXCL1 (neutrophils [2]; data not shown): do not cross-sensitize fMLF stimulation | maximum competition of 125I-CXCL8 binding ([3]; 2×10^6 cells): around 50% | displacement of 125I-CXCL8 [3]: partly displace | neutrophil migration at 1 µM (neutrophils [4]; LL-37 1 µM): not at 1 µM | neutrophil migration at 5 µM (neutrophils [4]; LL-37 5 µM, over background, p<0.05): induced neutrophil migration (over background) | calcium mobilization in CXCR2 transfected HEK293 cells (CXCR2 [5]): weak but similar patterns of calcium mobilization | calcium signal in THP-1 cells (THP-1 cells [6]): robust calcium signal | return of Ca2+ response to baseline, THP-1 (THP-1 cells [6]; LL-37): returns to baseline for THP-1 cells | block of ATP induced calcium mobilization by LL-37 (THP-1 cells [6]; THP-1): able to partially block | stimulation of migration of THP-1 cells (THP-1 cells [7]): but not THP-1 cells | stimulation of migration of monocytes (monocytes [8]): able to stimulate migration in monocytes | CXCR1 translocation (internalization) (CXCR1 [9]): translocation of CXCR2 but not CXCR1 to the cytoplasmic granules | generation of secondary necrotic cells, HEK293/CXCR2 [10]: generation of secondary necrotic cells | cell membrane permeability (neutrophils [11]; > 10 µM LL-37, 125I-CXCL8 enters cells non-specifically): can cause cell membrane permeability | concentration with toxic activity on neutrophils (neutrophils [11]; in 125I-CXCL8 binding study): > 10 µM and 10 µM | block of anti-CXCR2 antibody binding (CXCR2 [12]): did not block anti-CXCR2 antibodiy binding | total CXCR2 protein level (CXCR2 [13]): no changes in total amounts | generation of secondary necrotic cells, HEK293/CXCR1 [14]: generation of secondary necrotic cells | down-regulation among 21 cell surface markers (CXCR2 [15]): only CXCR2 was specifically down-regulated | migration of human peripheral monocytes (monocytes [16]; ref [3], [9], [10]): migration of human peripheral monocytes | in vitro migration of human peripheral blood monocytes (monocytes [16]; ref [9]): induces in vitro migration of human peripheral blood monocytes | cytotoxicity (neutrophils [17]; LL-37 10 µM): general cytotoxicity is observed at this dosage | toxic effect on freshly isolated neutrophils (neutrophils [17]; annexin V negative): no toxic effect | ATP release (neutrophils [18]): induces ATP release from neutrophils | migration of immature dendritic cells (immature dendritic cells): but not immature dendritic cells | number of genes with stimulated expression by macrophages (macrophages): over 40 genes | migration of CD4+ T cells (CD4+ T cells): migration of human peripheral monocytes, neutrophils, CD4+ T cells | migration of mast cells (mast cells): migration of human peripheral monocytes, neutrophils, CD4+ T cells, and mast cells
